Among all 360,000 compounds or so, about 1,700 (0.47%) were called active. For the sample, actives were picked, then their nearest neighbours and some compounds at random. Values without a mark were called inactive.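 How the source made its calls: active means inhibition above its plate's cutoff, the mean of tested wells on that plate plus 3 SD (cut at about 29% in these data); inactive means the rest.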
molecular target: Melanocortin receptor 4 (Homo sapiens) (UniProt P32245); assay: blockers of MC4R Gs-cAMP response – cell-based, TR-FRET, antagonist arm of biased-ligand search, primary screen (AID 540295); conditions: MC4R-expressing cells, MTII-stimulated cAMP, LANCE TR-FRET; at 6.5 µM; hits give high values;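 further: 0% = Melanotan II alone and 100% = Melanotan II plus saturating MCL0020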
How it was run: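 System – human MC4R-expressing U2OS cells · Also added – Melanotan II · Dosing – one concentration, 6.5 µM nominal · Timing – 30-min compound, 1-h challenge, 1-h detection, room temperature · Measured by – Eu-cAMP/anti-cAMP TR-FRET, emission 671 nm · Replicates – singlicate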

Chain of Melanocortin receptor 4 (Homo sapiens) (P32245 whole entry, looked up): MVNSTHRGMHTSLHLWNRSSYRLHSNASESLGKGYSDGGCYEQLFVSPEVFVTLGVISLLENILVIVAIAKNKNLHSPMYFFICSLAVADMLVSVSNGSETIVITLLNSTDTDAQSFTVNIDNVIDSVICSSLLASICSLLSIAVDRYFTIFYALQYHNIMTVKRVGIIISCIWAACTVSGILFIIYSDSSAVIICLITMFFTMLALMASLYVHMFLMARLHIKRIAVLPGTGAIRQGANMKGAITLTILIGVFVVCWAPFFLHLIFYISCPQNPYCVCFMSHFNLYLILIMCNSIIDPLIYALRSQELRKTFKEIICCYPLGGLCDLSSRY

SMILES | inhibition
Cc1ccc(NC(=O)c2c(NC(=O)CCC(=O)O)sc3c2CCCCC3)cc1 | 32% (active)
CC1(C)Cc2ccccc2-c2[nH]c(=S)[nH]c(=O)c21 | 31.3% (active)
COc1ccc2c(c1)C(=O)Nc1cc(Cl)ccc1N2 | -3.19%
Cn1nc(C(F)(F)F)cc1C(=O)O | -0.27%
O=C(COC(=O)Cn1cnc2ccccc2c1=O)NCc1ccccc1Cl | 10.8%
COC(=O)c1ccccc1NC(=O)Cc1ccccc1OC | 18.4%
Cc1cccc(OCC(O)Cn2c(N3CCCCC3)nc3c2c(=O)[nH]c(=O)n3C)c1 (stereo not given) | 32.4% (active)
COC(=O)c1ccc(COC(=O)c2cnc(Cl)c(Cl)c2)cc1 | 21.5%
Cc1ccc(Sc2ccc(NC(=O)c3ccc(F)cc3)cc2C#N)cc1 | 33.5% (active)
O=C1CCC([N+](=O)[O-])C(c2ccccc2Br)N1 (stereo not given) | 25.1%
O=C(COC(=O)CSc1ccccc1)Nc1ccc(F)cc1F | 9.52%
COc1ccccc1CC(=O)Nc1ccc(F)cc1F | 28.9% (active)
COc1ccc(CCNC(=O)CN2C(=O)COc3ccc(S(=O)(=O)N4CCCC4)cc32)cc1OC | 3.63%
COC(=O)C1=C(C)N(C)C(=O)NC1c1ccc([N+](=O)[O-])o1 (stereo not given) | -8.39%
Cc1ccc(SC(C)C(=O)NCc2ccc(F)cc2)cc1 (stereo not given) | -3.51%
Cc1ccc(NC(=O)C2CC2c2ccccc2)cc1 (stereo not given) | 0.14%
CCOC(=O)CSc1nc(C)c(Oc2ccc(Cl)cc2Cl)c(=O)[nH]1 | 5.59%
O=C(N[C@@H](Cc1ccccc1)C(=O)OCc1ccccc1)c1nc[nH]c1C(=O)N[C@@H](Cc1ccccc1)C(=O)OCc1ccccc1 | 10.8%
O=S(=O)(NCC1CCCO1)c1cnc(Cl)c(Cl)c1 (stereo not given) | 24.7%
CCN(CC)C(=O)C1CCCN(Cc2cccc(Cl)c2)C1 (stereo not given) | -1.5%
O=C(NCCc1c[nH]c2ccccc12)c1cc2ccccc2oc1=O | -0.76%
CC12CCC(=O)C=C1CCC1C2C(O)CC2(C)C1CCC2(O)C(O)CO (stereo not given) | 1.23%
CC(CCc1ccccc1)NC(=O)c1cnc(Cl)c(Cl)c1 (stereo not given) | 9.38%
Cc1cc(C)cc(NC(=S)NCCc2c[nH]c3ccccc23)c1 | 7.21%

SMILES | inhibition
CCOC(=O)c1cc(C)nc(S(C)(=O)=O)c1C#N | 38.7% (active)
Cc1ccc(C)c(NC(CC(=O)c2ccccc2)C(=O)OCC(=O)c2cccs2)c1 (stereo not given) | -0.53%
CC(C)=C(NC(=O)c1ccco1)C(=O)NCCc1nc2ccccc2[nH]1 | 2.22%
CCC1(C)Cc2c(sc3[nH]c(=S)n(Cc4ccccc4)c(=O)c23)CO1 (stereo not given) | 3.15%
CC(C)c1ccc(NC(=O)CCN2C(=O)c3ccc([N+](=O)[O-])cc3C2=O)cc1 | 7.45%
CCOC(=O)c1c(C)oc2cc(Sc3ccccc3)c(O)c(O)c12 | 6.42%
O=C(CN1CCCC1)Nc1sc2c(c1C(=O)Nc1ccccc1)CCCC2 | -1.77%
Cc1ccc(S(=O)(=O)CCC(=O)OCC(=O)N(C)C2CCS(=O)(=O)C2)cc1 (stereo not given) | 0.56%
O=C(O)c1ccc2c(=O)n3c(nc2c1)/C(=C/c1ccc(Cl)c([N+](=O)[O-])c1)CC3 | 0.52%
Cn1ccc(=NC=C(C#N)C#N)c2ccccc21 | 27.8%
Cc1ccc(NC(=O)COC(=O)C2CC2)cc1S(=O)(=O)N1CCOCC1 | 5.97%
CC(OC(=O)CCCc1c[nH]c2ccccc12)C(=O)Nc1ccc(S(N)(=O)=O)cc1 (stereo not given) | -3.17%
CCOC(=O)c1c(-c2ccccc2)oc2cc(Br)c(O)c(C=O)c12 | 93% (active)
CCOC(=O)C1(Cc2ccccc2C(F)(F)F)CCN(C(=O)c2cc(C)n(C)n2)CC1 | 5.76%
CC(=O)Nc1ccc(Sc2ccccc2C(=O)N2CCCC2)cn1 | 32% (active)
CC1C(C)N(C(=O)CCl)c2ccccc2N1C(=O)CCl (stereo not given) | -4%
COC(=O)[C@H](Cc1ccccc1)NC(=O)[C@@H]1C[C@H]1[C@@H](NC(=O)OCc1ccccc1)c1ccccc1 | 29.7% (active)
NC(=O)COc1ccc(C23CC4CC(CC(C4)C2)C3)cc1 | -2.25%
C=CCOC(=O)C1=C(C)N=C2SCCC(=O)N2C1/C=C/c1ccccc1OC (stereo not given) | 6.17%
CC(C)Oc1ccc(/C=C(\NC(=O)/C=C/c2ccco2)C(=O)NCCc2nc3ccccc3[nH]2)cc1 | 28.9% (active)
CCn1c2ccccc2c2cc(NC(=S)N3CCOCC3)ccc21 | -0.62%
C[C@@H](NC(=O)c1nc[nH]c1C(=O)N1CCN(C(=O)OC(C)(C)C)CC1)c1ccccc1 | 15.2%
CCOC(=O)C(C)n1cnc2sc(C)c(C)c2c1=O (stereo not given) | 31.2% (active)
CC(=O)N(Cc1cccs1)C1CCOC(C)(C)C1 (stereo not given) | -3.32%

SMILES | inhibition
COc1ccc(CCNC(=O)COC(=O)c2ncc(Cl)c(Cl)c2Cl)cc1OC | 14.8%
O=C(Nc1nnc(Cc2ccc(Cl)cc2)s1)c1ccncc1 | 11.2%
CNC(=O)C1CN(C(=O)c2cccc(S(=O)(=O)N3CCc4ccccc43)c2)c2ccccc2O1 (stereo not given) | 5.06%
COC(=O)c1ccc(CSc2ccc(S(=O)(=O)N3CCCCC3)cn2)cc1 | 0.99%
CC(=O)C1(C)N(O)C(C)(C)C(c2cccs2)=[N+]1[O-] (stereo not given) | -4.35%
COc1ccc(/C=C(\C#N)C(=O)NCCCn2ccnc2)cc1 | 6.52%
COc1ccc(S(=O)(=O)N2CCSCC2)cc1 | 2.98%
O=C1NC(c2ccccc2)CCC1(Cl)Cl (stereo not given) | 3.93%
O=C(Nc1ccc2ccccc2c1[N+](=O)[O-])c1ccccc1 | -1.17%
CC(C(=O)O)n1cnc2sc3c(c2c1=O)CCCC3 (stereo not given) | -7.65%
CCc1nn(CCCC(=O)Nc2ccc(C)cc2C)c(=O)c2cc3occc3n12 | -1.71%
[O-][n+]1onc2c1CCc1[nH]c(-c3ccccc3)nc1-2 | 2.02%
CSc1nnc2c(n1)OC(c1ccsc1)N(C(C)=O)c1ccccc1-2 (stereo not given) | 3.07%
Cc1ccc(NC(=O)CCCNC(=O)c2ccc(Cl)cc2)cc1S(=O)(=O)N1CCOCC1 | -7.04%
COc1ccc(-c2ccc(CCC(=O)O)n2-c2ccc(O)cc2)cc1 | 1%
COc1ccc(CCN=C2SCC(=O)N2C)cc1OC | 10.4%
O=C(COC(=O)/C=C/c1cn(-c2ccccc2)nc1-c1cccnc1)Nc1ccc(Cl)cc1Cl | 11.1%
COc1ccc2sc(-c3ccc(S(C)(=O)=O)cc3)c(C#Cc3cncn3C)c2c1 | 12.3%
COC(=O)c1sc(-c2ccc(C(C)(C)C)cc2)cc1NC(=O)/C=C/C(=O)O | 37.3% (active)
O=C(NCc1ccccc1)C1=C[C@@H](c2ccccc2)C[C@@H](OCCCCO)O1 | -12.3%
C=CC(=O)OCCOCCOCCOCCOC(=O)C=C | -0.74%
Cc1csc(/N=C/N(C)C)c1C#N | 1.05%
CCOC(=O)N1CCN(C(=O)C2CCN(S(C)(=O)=O)CC2)CC1 | 3.32%
CSc1nnc(NC(=O)c2nc(S(=O)(=O)Cc3ccc(C)cc3)ncc2Cl)s1 | 44.6% (active)

SMILES | inhibition
O=C(COC(=O)Cn1cnc2ccccc2c1=O)NCC12CC3CC(CC(C3)C1)C2 | 29.2% (active)
Cc1ccc(S(=O)(=O)N2CCC(C(=O)OCC(=O)N3CC(=O)Nc4ccccc43)CC2)cc1 | 20.2%
O=C(N/N=C\C1CC=CCC1)c1ccc(Br)o1 (stereo not given) | 6.38%
O=C(NCC1CCN(Cc2ccccc2Cl)CC1)Nc1cccc(Cl)c1 | 29.6% (active)
Cc1c(Cl)cccc1NC(=S)NCC(O)c1ccccc1 (stereo not given) | 3.92%
O=C(O)c1n[nH]nc1-c1ccccc1 | 3.02%
COc1ccccc1NC(=O)c1ccc2nc(N3C(=O)CCC3=O)sc2c1 | 35.1% (active)
CC1(C)Cc2ccccc2/C(=C/C(=O)c2ccccc2)N1 | -4.86%
Cc1ccc(C)c(NC(=O)CN(C)C(=O)COc2ccc3ccccc3c2)c1 | 2.76%
O=C(O)CN1C(=O)CC(Cc2ccccc2)C1=O (stereo not given) | -3.51%
NC(=O)CSc1nnc(NC(=O)c2ccc(Br)o2)s1 | -2.81%
COC(=O)C[C@H]1C[C@@H]2c3cc(N(C)C)ccc3O[C@@H]2[C@H](CO)O1 | 13%
CCCS(=O)(=O)NC(=O)C1(C)CCCN(C(=O)c2cc(C)on2)C1 (stereo not given) | 10.6%
COc1ccccc1-c1nnc(NC(=O)c2cccc(N3C(=O)CCC3=O)c2)o1 | 17.9%
Cc1cccc(CN2CCC(CNC(=O)Nc3ccc(F)c(Cl)c3)CC2)c1 | 1.8%
CC(C)Oc1c(Br)cc(Br)cc1/C=N/NC(N)=S | 31.4% (active)
O=C(OCC(=O)N1CCCCCC1)c1ccc(Cl)nc1 | 2.21%
CCc1nc2ccc(C(=O)N3CCC(O)(Cc4ccccc4)CC3)cn2c1N(C)C(=O)Cc1ccccc1 | 9.63%
COCC(C)NC(=O)c1ccc(-n2nc(C(F)(F)F)cc2-c2cccs2)cc1 (stereo not given) | 11.7%
Cc1ccc(NC(=O)C(C)OC(=O)Cc2c[nH]c3ccccc23)cc1S(=O)(=O)N1CCOCC1 (stereo not given) | 28.7% (active)
COc1ccc(OC)c(S(=O)(=O)n2c([N+](=O)[O-])cnc2C)c1 | 0.16%
O=C(NNS(=O)(=O)c1c(F)cc(F)c(Cl)c1F)C12CC3CC(CC(C3)C1)C2 | -0.65%
COc1ccc(-n2nc(C(=O)NCC(=O)N3CCN(c4ccccc4OC)CC3)c3ccccc3c2=O)c(OC)c1 | 1.93%
